Measured values from ChEMBL document CHEMBL3808360, “Discovery of Potent Non-Nucleoside Inhibitors of Dengue Viral RNA-Dependent RNA Polymerase from a Fragment Hit Using Structure-Based Drug Design” (J Med Chem, 2016).
Calls of active or inactive are those of the source. The calls are words filed in the database; no cut-off is given here.

Columns and labels:
[1] = Inhibition of RdRp activity of Dengue virus 4 full length NS5 preincubated for 15 mins followed by RNA and NTP addition measured after 120 mins; parameters: species or system dengue virus type 4
Summary of the method: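 Reaction with 100 nM DENV4 full-length NS5 and 100 nM in vitro transcribed DENV4 mini-genome RNA template (575 nt, linked 5'-3' UTRs). NTPs: 20 µM each ATP, GTP and UTP plus 5 µM ATTO-CTP. Compound (two-fold series from 20 or 100 µM) preincubated with enzyme 15 min at room temperature. RNA/NTP mix added; run 120 min. Stopped with alkaline phosphatase stop buffer, 60 min. Fluorescence read at ex 422/em 566 nm. Duplicate wells; IC₅₀ from variable-slope sigmoidal fit.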

[2] = Binding affinity to Dengue virus 4 NS5 RdRp (274 to 900 residues) by ITC method; parameters: species or system dengue virus type 4
Summary of the method: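 DENV-4 RdRp (residues 274-900) at 30-50 µM in the cell, in 20 mM HEPES pH 7.0, 300 mM NaCl, 2 mM TCEP, DMSO matched to ligand. Ligand diluted from a 50 mM DMSO stock into the same buffer, typically 2.5 mM in the syringe. Run at 25°C: one 0.4 µl injection, then 15 × 2.6 µl. Heat of dilution into buffer subtracted.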

[3] = Apparent permeability across apical to basolateral side in human Caco2 cells at pH 7.4; assay type: ADME, cell-based; conditions: Caco-2, pH 7.4
Summary of the method: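 Apical-to-basal Caco-2 permeability measured at pH 7.4.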

dengue virus type 3 [4] = experiment: Antiviral activity against Dengue virus 3 MY05-34640 infected in human A549 cells assessed as reduction in DENV envelope protein level up to 50 uM after 48 hrs; assay type: functional, organism-based
Summary of the method: (§1)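 A549 cells (~7×10^3/well) seeded in Ham's F-12K with 2% FBS, 1 mM L-glutamine and 1% penicillin-streptomycin, held overnight at 37°C, 5% CO₂. Infected at 24 h post-seeding (DENV1 MOI 0.5, DENV2 MOI 0.3, DENV3 MOI 1, DENV4 MOI 0.5). Compound added at once as a 10-point, 3-fold series, 0.5% DMSO final. Fixed at 48 h with 4% paraformaldehyde. Stained with Dylight 488-4G2 anti-envelope antibody and DRAQ5 nuclear stain. Envelope protein quantified by high-content imaging; EC₅₀ calculated.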

dengue virus type 4 [5] = experiment: Antiviral activity against Dengue virus 4 MY01-22713 infected in human A549 cells assessed as reduction in DENV envelope protein level up to 50 uM after 48 hrs; assay type: functional, organism-based; summary of the method: as §1
dengue virus type 1 [6] = experiment: Antiviral activity against Dengue virus 1 MY97-10245 infected in human A549 cells assessed as reduction in DENV envelope protein level up to 50 uM after 48 hrs; assay type: functional, organism-based; summary of the method: as §1
[7] = Lipophilicity, log D of the compound at pH 7.4; assay type: physicochemical; conditions: buffer
[8] = Dissociation constant, pKa of the compound; assay type: physicochemical
dengue virus type 2 [9] = experiment: Antiviral activity against Dengue virus 2 MY97-10340 infected in human A549 cells assessed as reduction in DENV envelope protein level up to 50 uM after 48 hrs; assay type: functional, organism-based; summary of the method: as §1
[10] = Binding affinity to biotinylated Dengue virus 4 NS5 RdRp by surface plasmon resonance analysis; parameters: species or system dengue virus type 4
Summary of the method: (§2)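 Blank reference cell. Compound run as a 7-point 2-fold series, typically from 200 µM, with zero-concentration subtraction. Flow 30 µL/min, 45 s contact, 60-600 s dissociation, run from low to high concentration.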

[11] = Inhibition of RdRp activity of Dengue virus 1 NS5 preincubated for 15 mins followed by RNA and NTP addition measured after 120 mins; parameters: species or system dengue virus type 1
[12] = Inhibition of RdRp activity of Dengue virus 3 NS5 preincubated for 15 mins followed by RNA and NTP addition measured after 120 mins; parameters: species or system dengue virus type 3
[13] = Inhibition of RdRp activity of Dengue virus 2 NS5 preincubated for 15 mins followed by RNA and NTP addition measured after 120 mins; parameters: species or system dengue virus type 2
dengue virus type 4 [14] = experiment: Antiviral activity against Dengue virus 4 MY01-22713 infected in human A549 cells assessed as reduction in DENV envelope protein level after 48 hrs; assay type: functional, organism-based; conditions: MY01-22713, A549, 48 h; summary of the method: as §1
dengue virus type 3 [15] = experiment: Antiviral activity against Dengue virus 3 MY05-34640 infected in human A549 cells assessed as reduction in DENV envelope protein level after 48 hrs; assay type: functional, organism-based; conditions: MY05-34640, A549, 48 h; summary of the method: as §1
dengue virus type 1 [16] = experiment: Antiviral activity against Dengue virus 1 MY97-10245 infected in human A549 cells assessed as reduction in DENV envelope protein level after 48 hrs; assay type: functional, organism-based; conditions: MY97-10245, A549, 48 h; summary of the method: as §1
dengue virus type 2 [17] = experiment: Antiviral activity against Dengue virus 2 MY97-10340 infected in human A549 cells assessed as reduction in DENV envelope protein level after 48 hrs; assay type: functional, organism-based; conditions: MY97-10340, A549, 48 h; summary of the method: as §1
[18] = Cytotoxicity against human HepG2 cells; assay type: cell-based
[19] = Binding affinity to N-terminal AviTag Dengue virus 3 NS5 RdRp (263 to 900 residues) expressed in Escherichia coli BL21 cells by surface plasmon resonance analysis; parameters: species or system dengue virus type 3; summary of the method: as §2
[20] = Inhibition of RdRp activity of Dengue virus 4 of NS5 preincubated with enzyme followed by RNA and NTP addition; parameters: species or system dengue virus type 4
[21] = Inhibition of RdRp activity of Dengue virus 3 NS5; parameters: species or system dengue virus type 3
[22] = Binding affinity to Dengue virus 3 NS5 RdRp by surface plasmon resonance analysis; parameters: species or system dengue virus type 3; summary of the method: as §2

Compound: O=C(O)Cc1cc(CC(=O)O)cc(-c2ccccc2Cl)c1
- IC50 [1]: 192 µM

Compound: O=C(O)Cc1cc(CC(=O)O)cc(-c2ccccc2)c1
- IC50 [1]: 177 µM
- Kd [2]: 154 µM

Compound: O=C(O)Cc1cc(CC(=O)O)cc(-c2cccs2)c1
- IC50 [1]: 15 µM
- Kd [2]: 28 µM

Compound: COc1ccc(-c2nnn[nH]2)cc1-c1ccc(C#CCO)s1
- IC50 [1]: 2.4 µM
- Papp A→B [3]: 1.39 ×10⁻⁶ cm/s

Compound: COc1cc(C)c(C(=O)O)cc1-c1ccc(C#CCO)s1
- Activity (dengue virus type 3 [4]): inactive
- Activity (dengue virus type 4 [5]): inactive
- Activity (dengue virus type 1 [6]): inactive
- logD [7]: 1.2
- IC50 [1]: 0.53 µM
- Kd [2]: 1.6 µM
- pKa [8]: 4.2
- Activity (dengue virus type 2 [9]): inactive
- Kd [10]: 0.11 µM

Compound: O=C(O)Cc1cc(CC(=O)O)cc(-c2ccc(Cl)cc2)c1
- IC50 [1]: 62 µM

Compound: COc1ccc(CC(=O)O)cc1-c1ccc(C#CCO)s1
- IC50 [1]: 7.5 µM
- Kd [2]: 14 µM
- Papp A→B [3]: 2.73 ×10⁻⁶ cm/s
- Kd [10]: 2.2 µM

Compound: COc1ccc(C(=O)O)cc1-c1ccc(C#CCO)s1
- logD [7]: 0.79
- IC50 [1]: 2.3 µM
- Kd [2]: 3.8 µM
- pKa [8]: 4.2
- Kd [10]: 1.7 µM

Compound: O=C(O)Cc1cc(CC(=O)O)cc(-c2ccc(C#CCO)s2)c1
- IC50 [11]: 0.3 µM
- IC50 [12]: 0.5 µM
- IC50 [13]: 2.2 µM
- Papp A→B [3]: 0.51 ×10⁻⁶ cm/s

Compound: COc1cc(C)c(C(=O)NS(=O)(=O)c2ccccc2)cc1-c1ccc(C#CCO)s1
- EC50 (dengue virus type 4 [14]): 41 µM
- logD [7]: 1.7
- IC50 [1]: 0.17 µM
- pKa [8]: 3.8
- EC50 (dengue virus type 3 [15]): 18 µM
- EC50 (dengue virus type 1 [16]): 31 µM
- Papp A→B [3]: 0.5 ×10⁻⁶ cm/s
- EC50 (dengue virus type 2 [17]): 34 µM

Compound: COc1cc(C)c(-c2ncc[nH]2)cc1-c1ccc(C#CCO)s1
- logD [7]: 3.6
- IC50 [1]: 44 µM
- pKa [8]: 6.6

Compound: O=C(O)Cc1cc(CC(=O)O)cc(-c2ccc(Cl)s2)c1
- Kd [2]: 33 µM

Compound: O=C(O)Cc1cc(CC(=O)O)cc(-c2ccc(Br)s2)c1
- IC50 [1]: 39 µM
- Kd [2]: 46 µM

Compound: COc1cccc(S(=O)(=O)NC(=O)c2cc(-c3ccc(C#CCO)s3)c(OC)cc2OC)c1
- IC50 [11]: 0.068 µM
- EC50 (dengue virus type 4 [14]): 1.8 µM
- CC50 [18]: > 50 µM
- logD [7]: 1.6
- IC50 [12]: 0.048 µM
- IC50 [13]: 0.11 µM
- pKa [8]: 4.7
- EC50 (dengue virus type 3 [15]): 1.8 µM
- EC50 (dengue virus type 1 [16]): 1.8 µM
- Papp A→B [3]: 3.91 ×10⁻⁶ cm/s
- EC50 (dengue virus type 2 [17]): 2.3 µM
- Kd [10]: 0.07 µM

Compound: O=C(O)Cc1cc(CC(=O)O)cc(-c2ccc(C#CCCO)s2)c1
- IC50 [1]: 29 µM
- Kd [2]: 34 µM

Compound: COc1cccc(S(=O)(=O)NC(=O)c2cc(-c3ccc(C#CCO)s3)c(Cl)cc2OC)c1
- EC50 (dengue virus type 4 [14]): 7 µM
- logD [7]: 0.9
- IC50 [1]: 0.14 µM
- pKa [8]: 3.8
- EC50 (dengue virus type 3 [15]): 5.5 µM
- EC50 (dengue virus type 1 [16]): 6.8 µM
- EC50 (dengue virus type 2 [17]): 13 µM
- Kd [10]: 0.01 µM

Compound: COc1cc(C)c(C(=O)NS(C)(=O)=O)cc1-c1ccc(C#CCO)s1
- Activity (dengue virus type 3 [4]): inactive
- Activity (dengue virus type 4 [5]): inactive
- EC50 (dengue virus type 4 [14]): > 50 µM
- Activity (dengue virus type 1 [6]): inactive
- logD [7]: 0.8
- IC50 [1]: 0.34 µM
- Kd [2]: 2 µM
- pKa [8]: 4
- EC50 (dengue virus type 3 [15]): > 50 µM
- EC50 (dengue virus type 1 [16]): > 50 µM
- Papp A→B [3]: 0.5 ×10⁻⁶ cm/s
- Activity (dengue virus type 2 [9]): inactive
- EC50 (dengue virus type 2 [17]): > 50 µM
- Kd [10]: 0.12 µM

Compound: O=C(O)Cc1cc(CC(=O)O)cc(-c2cccc(Cl)c2)c1
- IC50 [1]: 141 µM

Compound: COc1cc(C)c(S(=O)(=O)NC(C)=O)cc1-c1ccc(C#CCO)s1
- logD [7]: 0.78
- IC50 [1]: 2.5 µM
- pKa [8]: 4.8

Compound: COc1ccc(CC(=O)O)cc1-c1ccccc1
- Kd [19]: 613 µM
- IC50 [20]: 734 µM

Compound: O=C(O)Cc1ccc(O)c(-c2ccccc2)c1
- IC50 [21]: 769 µM
- Kd [22]: 200 µM

Compound: COc1cc(OC)c(-c2ccc(C#CCO)s2)cc1C(=O)NS(=O)(=O)c1ccccc1
- EC50 (dengue virus type 4 [14]): 14 µM
- logD [7]: 1.5
- IC50 [1]: 0.25 µM
- pKa [8]: 4.8
- EC50 (dengue virus type 3 [15]): 7.3 µM
- EC50 (dengue virus type 1 [16]): 15 µM
- Papp A→B [3]: 10.8 ×10⁻⁶ cm/s
- EC50 (dengue virus type 2 [17]): 37 µM
- Kd [10]: 0.09 µM

Compound: COc1cc(C)c(-c2noc(=O)[nH]2)cc1-c1ccc(C#CCO)s1
- logD [7]: 1.9
- IC50 [1]: 3.2 µM
- pKa [8]: 5.5

Compound: Cc1ccc(-c2cc(CC(=O)O)cc(CC(=O)O)c2)s1
- IC50 [1]: 96 µM

Compound: O=C(O)Cc1cc(CC(=O)O)cc(-c2ccco2)c1
- IC50 [1]: 211 µM
- Kd [2]: 552 µM

Compound: N#Cc1ccc(-c2cc(CC(=O)O)cc(CC(=O)O)c2)s1
- IC50 [1]: 199 µM
- Kd [2]: 134 µM
